The subject of one test is Cellulomonas fimi. As to the kind of experiment: Inhibition of Cellulomonas fimi beta-D-mannosidase at 1 mg/ml after 10 to 20 mins. The gist of the method: (§1)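 Enzyme was pre-incubated with test solution at 1 mg/ml, or dH2O for controls, for 10–20 min at 27 °C. Substrate was added and incubation continued for the same time at 27 °C. The reaction was stopped with glycine solution and read at 405 nm. Each sample and control ran in three wells at the enzyme's optimal pH. Values are % inhibition.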

In another test the test system is Prunus. The experiment in a line: Inhibition of almond beta-D-glucosidase at 1 mg/ml after 10 to 20 mins. The gist of the method: as §1
Test [1] addresses T1, Beta-galactosidase (Bos taurus) (UniProt Q58D55).
T1 sequence (whole entry): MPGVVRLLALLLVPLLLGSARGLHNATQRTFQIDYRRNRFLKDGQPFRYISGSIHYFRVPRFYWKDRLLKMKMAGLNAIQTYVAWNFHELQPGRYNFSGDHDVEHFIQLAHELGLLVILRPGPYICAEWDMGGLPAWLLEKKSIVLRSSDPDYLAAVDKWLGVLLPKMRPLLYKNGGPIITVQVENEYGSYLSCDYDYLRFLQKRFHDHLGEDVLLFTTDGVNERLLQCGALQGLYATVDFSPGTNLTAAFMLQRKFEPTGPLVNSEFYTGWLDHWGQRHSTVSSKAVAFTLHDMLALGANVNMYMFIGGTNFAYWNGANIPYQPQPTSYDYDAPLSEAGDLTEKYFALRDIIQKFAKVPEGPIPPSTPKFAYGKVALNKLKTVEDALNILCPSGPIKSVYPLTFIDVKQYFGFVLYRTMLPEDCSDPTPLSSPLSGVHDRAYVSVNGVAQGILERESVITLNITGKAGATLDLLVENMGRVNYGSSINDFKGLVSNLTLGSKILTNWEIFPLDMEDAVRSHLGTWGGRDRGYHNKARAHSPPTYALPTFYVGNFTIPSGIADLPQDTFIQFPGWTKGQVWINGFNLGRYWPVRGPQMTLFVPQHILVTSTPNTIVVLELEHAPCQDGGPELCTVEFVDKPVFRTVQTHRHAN
As to the kind of experiment: Inhibition of bovine kidney beta-D-galactosidase at 1 mg/ml after 10 to 20 mins. The gist of the method:
as §1

Test [2] has as its system Geobacillus stearothermophilus. The experiment in a line: Inhibition of Bacillus stearothermophilus alpha-D-glucosidase at 1 mg/ml after 10 to 20 mins. The gist of the method:
as §1

Test [3] addresses Alpha-galactosidase (Coffea arabica) (UniProt Q42656). The experiment in a line: Inhibition of green coffee beans alpha-D-galactosidase at 1 mg/ml after 10 to 20 mins. The gist of the method: as §1
The species entered for the next test is Bos taurus. As to the kind of experiment: Inhibition of bovine kidney N-acetyl-beta-D-glucosaminidase at 1 mg/ml after 10 to 20 mins. The gist of the method:
as §1

The subject of another test is Oryza sativa. The experiment in a line: Inhibition of rice alpha-D-glucosidase at 1 mg/ml after 10 to 20 mins. The gist of the method: as §1
The test system of the next test is Penicillium decumbens. As to the kind of experiment: Inhibition of Penicillium decumbens naringinase at 1 mg/ml after 10 to 20 mins. The gist of the method:
as §1

Another test deals with Canavalia ensiformis. The experiment in a line: Inhibition of jack bean alpha-D-mannosidase at 1 mg/ml after 10 to 20 mins. The gist of the method:
as §1

The next test concerns Saccharomyces cerevisiae. As to the kind of experiment: Inhibition of Saccharomyces cerevisiae alpha-D-glucosidase at 1 mg/ml after 10 to 20 mins. The gist of the method:
as §1

Active and inactive are the calls of the source. No cut-off for these calls is given here.

Chain of Alpha-galactosidase (Coffea arabica) (Q42656 16-378 limits assumed): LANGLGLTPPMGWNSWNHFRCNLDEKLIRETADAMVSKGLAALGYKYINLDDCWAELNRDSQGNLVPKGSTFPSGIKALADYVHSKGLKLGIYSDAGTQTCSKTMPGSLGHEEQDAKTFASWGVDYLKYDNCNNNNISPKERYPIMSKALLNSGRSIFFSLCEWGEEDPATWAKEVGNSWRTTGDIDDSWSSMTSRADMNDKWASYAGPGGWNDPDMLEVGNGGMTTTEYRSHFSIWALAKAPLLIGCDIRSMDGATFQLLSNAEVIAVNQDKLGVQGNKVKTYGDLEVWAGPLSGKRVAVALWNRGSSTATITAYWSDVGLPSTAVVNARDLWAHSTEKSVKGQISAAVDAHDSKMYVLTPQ

For orientation: inhibition means the percentage by which the read-out fell short of the control. `COC(=O)C(Cc1ccc(O)cc1)N1C[C@@H](CO)O[C@H](OC)[C@H](O)C1` (stereo partly drawn): the inhibition result (with Cellulomonas fimi; in the test on Prunus; in [1]; in test [2]; in test [3]; in the test listed under Bos taurus) was “inactive” in each case. In addition, the inhibition result with Oryza sativa, in the test with Penicillium decumbens, in the test with Canavalia ensiformis and in the test on Saccharomyces cerevisiae was “inactive” throughout.

Consider `COC(=O)C(C)N1C[C@@H](CO)O[C@H](OC)[C@H](O)C1` (stereo partly drawn), for which the inhibition result (with Cellulomonas fimi; with Prunus; in [1]; in [2]; in [3]; in the test filed under Bos taurus) was “inactive” each time. Further, the inhibition entry in the test with Oryza sativa, in the test on Penicillium decumbens, in the test with Canavalia ensiformis and in the test on Saccharomyces cerevisiae was “inactive” each time.

Consider `CO[C@H]1O[C@H](CO)CN(Cc2ccccc2)C[C@H]1O`, for which the inhibition result (with Cellulomonas fimi; with Prunus; in test [1]; in test [2]; in [3]; in the test on Oryza sativa) was “inactive” each time. The inhibition result with Penicillium decumbens, in the test with Canavalia ensiformis and in the test on Saccharomyces cerevisiae was “inactive” each time.

Take `COC(=O)C(Cc1ccccc1)N1C[C@@H](CO)O[C@H](OC)[C@H](O)C1` (stereo partly drawn): the inhibition entry (with Cellulomonas fimi; in the test on Prunus; in test [1]; in test [2]; in [3]; in the test listed under Bos taurus) was “inactive” throughout. In addition, the inhibition result in the test on Oryza sativa, in the test with Penicillium decumbens, with Canavalia ensiformis and in the test on Saccharomyces cerevisiae was “inactive” in each case.

Consider `COC(=O)C(Cc1ccc(O)cc1)N1C[C@@H](CO)O[C@H](OC)C1` (stereo partly drawn), for which the inhibition result (in the test with Cellulomonas fimi; with Prunus; in test [2]; in test [3]; in the test listed under Bos taurus; with Oryza sativa) was “inactive” each time. Also, the inhibition result with Penicillium decumbens and in the test with Saccharomyces cerevisiae was “inactive” throughout. For the same compound, the inhibition in test [1] amounted to 12%.

With `COC(=O)C(Cc1ccccc1)N1C[C@@H](CO)O[C@H](OC)C1` (stereo partly drawn), the inhibition result (in the test with Cellulomonas fimi; in the test on Prunus; in [2]; in [3]; in the test listed under Bos taurus; in the test on Oryza sativa) was “inactive” each time. The inhibition entry with Penicillium decumbens and in the test with Saccharomyces cerevisiae was “inactive” in each case. In [1], this compound registered an inhibition of 5%.

In the case of `CO[C@H]1O[C@H](CN2C[C@@H](CO)O[C@H](OC)[C@H](O)C2)[C@@H](OCc2ccccc2)[C@H](OCc2ccccc2)[C@H]1OCc1ccccc1`, the inhibition result (with Cellulomonas fimi; in the test with Prunus; in test [1]; in test [2]; in [3]; in the test listed under Bos taurus) was “inactive” each time. Besides, the inhibition result with Oryza sativa, in the test on Penicillium decumbens, in the test with Canavalia ensiformis and in the test with Saccharomyces cerevisiae was “inactive” throughout.

On to `CCCN1C[C@@H](CO)O[C@H](OC)[C@H](O)C1`, for which the inhibition entry (in the test on Cellulomonas fimi; in the test with Prunus; in test [2]; in test [3]; in the test with Oryza sativa; in the test with Penicillium decumbens) was “inactive” throughout. For the same compound, the inhibition result in the test with Canavalia ensiformis is “inactive”. Moreover, the inhibition in test [1] turned out to be 32%; in the test listed under Bos taurus, 25%; in the test with Saccharomyces cerevisiae it was 10%.

Take `CO[C@@H]1CNC[C@@H](CO)O1`: the inhibition in the test on Cellulomonas fimi was 5%; in the test with Prunus it was 4%; in test [1], 27%; in the test filed under Bos taurus it was 10%; with Penicillium decumbens, 9%. The inhibition result (in test [2]; in [3]; in the test with Oryza sativa; with Canavalia ensiformis; with Saccharomyces cerevisiae) was “inactive” each time.

Turning to `COC(=O)CN1C[C@@H](CO)O[C@H](OC)[C@H](O)C1`, the inhibition result (with Cellulomonas fimi; in the test with Prunus; in test [1]; in test [2]; in test [3]; in the test on Oryza sativa) was “inactive” throughout. Also, the inhibition result in the test with Penicillium decumbens, in the test with Canavalia ensiformis and in the test with Saccharomyces cerevisiae was “inactive” throughout.

As for `CO[C@H]1O[C@H](CO)CN(O)C[C@H]1O`, the inhibition entry (in the test with Cellulomonas fimi; in the test on Prunus; in [1]; in test [2]; in [3]; in the test with Oryza sativa) was “inactive” each time. For the same compound, the inhibition entry in the test on Penicillium decumbens, in the test on Canavalia ensiformis and in the test on Saccharomyces cerevisiae was “inactive” each time.

Take `CCCCCCCCN1C[C@@H](CO)O[C@H](OC)[C@H](O)C1`: the inhibition result (in the test on Cellulomonas fimi; in the test with Prunus; in test [1]; in [2]; in [3]; in the test with Oryza sativa) was “inactive” each time. In addition, the inhibition result in the test on Penicillium decumbens, with Canavalia ensiformis and in the test on Saccharomyces cerevisiae was “inactive” throughout.

For the compound `CO[C@H]1O[C@H](CO)CNC[C@H]1O`, the inhibition entry in the test on Cellulomonas fimi, in the test on Prunus, in the test with Oryza sativa, with Penicillium decumbens, with Canavalia ensiformis and in the test on Saccharomyces cerevisiae was “inactive” throughout. For the same compound, the inhibition in test [1] is 16%; in test [2], 8%; in [3] it was 6%; in the test listed under Bos taurus it was 9%.

Take `COC(=O)CN1C[C@@H](CO)O[C@H](OC)C1`: the inhibition entry (with Cellulomonas fimi; with Prunus; in test [2]; in [3]; in the test listed under Bos taurus; in the test with Oryza sativa) was “inactive” throughout. For the same compound, the inhibition entry with Penicillium decumbens, with Canavalia ensiformis and in the test on Saccharomyces cerevisiae was “inactive” throughout. The compound also came in with an inhibition in test [1] of 36%.

`COC(=O)C(C)N1C[C@@H](CO)O[C@H](OC)C1` (stereo partly drawn): the inhibition result (with Cellulomonas fimi; in the test on Prunus; in test [2]; in [3]; in the test listed under Bos taurus; in the test with Oryza sativa) was “inactive” each time. Further, the inhibition result in the test with Penicillium decumbens and with Saccharomyces cerevisiae was “inactive” in each case. This compound showed an inhibition in test [1] of 14%.

`CCCCN1C[C@@H](CO)O[C@H](OC)[C@H](O)C1`: the inhibition entry (in the test on Cellulomonas fimi; with Prunus; in [2]; in [3]; in the test on Oryza sativa; in the test on Penicillium decumbens) was “inactive” throughout. The inhibition entry with Canavalia ensiformis is “inactive”. In addition, the inhibition in test [1] came out at 23%; in the test filed under Bos taurus it was 32%; in the test on Saccharomyces cerevisiae, 8%.

Source of the values: ChEMBL document CHEMBL1821567, “Synthesis and glycosidase inhibitory profiles of functionalised morpholines and oxazepanes” (Bioorg Med Chem, 2011).
